A selection: hits, their analogues and other compounds. The true share with any hit is near 1.2%.
bovine MsrA act: bovine methionine sulfoxide reductase A activation; purified bovine MsrA, absorbance read-out; activation, % at 10.6 µM; 360,000 compounds, 0.3% hits; AID 602163; in the data active = activation above about 7.5%
proCasp3 act: activates human procaspase-3; P42574; recombinant procaspase-3 D3A, Ac-DEVD-pNA absorbance 405 nm; activation, % at 8.5 µM; 330,000 compounds, 0.11% hits; AID 463141;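 active = activation above the mean of all tested compounds plus 3 SD, cut at about 21% in these data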
Target sequence (P42574 whole entry D9A/D28A/D175A): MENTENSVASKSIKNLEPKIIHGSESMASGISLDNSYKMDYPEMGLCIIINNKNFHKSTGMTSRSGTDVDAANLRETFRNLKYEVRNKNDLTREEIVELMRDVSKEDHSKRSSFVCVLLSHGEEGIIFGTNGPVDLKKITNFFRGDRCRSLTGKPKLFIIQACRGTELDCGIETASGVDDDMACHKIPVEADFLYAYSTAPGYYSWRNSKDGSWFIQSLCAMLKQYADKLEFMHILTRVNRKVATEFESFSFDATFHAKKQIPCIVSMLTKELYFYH
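Test system: Procaspase-3 D3A mutant; medium: Zinc-free HEPES/NaCl buffer with 0.01% Triton X-100 at pH 7.4; reagent: DEVD-pNA substrate; doses: one concentration, 8.5 µM nominal, 0.8% DMSO; times: 1 h preincubation plus 2 h reaction at 25 °C; signal: Epi-absorbance at 405 nm of released p-nitroaniline, 0 and 120 min; replicates: singlicate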
proCasp7 act: counter-screen for procaspase-3 activators: activators of human procaspase-7; P55210; recombinant procaspase-7, Ac-DEVD-pNA absorbance 405 nm; D23A/D198A/D206A triple mutant, cannot self-cleave; scale: DMSO 0, 5 µM enzyme 100; activation, % at 8.5 µM; 330,000 compounds, 0.093% hits; AID 463210;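 active = percent activation above the screen-wide mean plus 3 SD, cut at about 25% in these data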
Target sequence (P55210 whole entry D23A/D198A/D206A): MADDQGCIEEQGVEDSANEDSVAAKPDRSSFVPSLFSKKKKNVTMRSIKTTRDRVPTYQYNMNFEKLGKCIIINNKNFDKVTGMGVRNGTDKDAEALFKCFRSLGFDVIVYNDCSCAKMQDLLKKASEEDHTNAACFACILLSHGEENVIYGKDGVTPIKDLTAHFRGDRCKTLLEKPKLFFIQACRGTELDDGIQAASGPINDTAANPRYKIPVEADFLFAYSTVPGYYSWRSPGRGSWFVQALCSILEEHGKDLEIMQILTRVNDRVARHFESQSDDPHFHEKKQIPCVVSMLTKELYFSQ
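buffer or medium = Zinc-free HEPES/NaCl buffer, pH 7.4 | material = Procaspase-7 triple mutant (PC-7 D3A) | input = 2 µM procaspase-7 mutant as dispensed | signal = Epi-absorbance of released pNA at 405 nm, two timepoints | timing = 1 h preincubation, 2 h reaction | replicates = singlicate compound testing | evaluation = % activation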
A1 inh: inhibitors of the anti-apoptotic protein A1, read as caspase activation; MEF A1-2A-BIM cells, Caspase-Glo 3/7 luminescence, 3 h; percent of clofoctol response, vehicle zero; caspase activation, % (concentration not given with the values); 330,000 compounds, 0.066% hits; AID 2462;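 active = over half of replicate activation scores above 10%, or exactly half above 10 with the replicate mean above 10; inconclusive = replicate mean below 10 yet half the replicates above 10; inactive = over half of replicates below 10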
MsrA inhibitor: bovine MsrA inhibition | purified bovine MsrA, absorbance read-out | inhibition, % at 15.5 µM | 360,000 compounds, 0.75% hits
MsrA inh confirm: confirmation of bovine MsrA inhibitors; shares compounds with MsrA inhibitor; purified bovine MsrA, absorbance read-out; inhibition, % at 15.5 µM; 2,300 compounds, 41% hits; AID 651822;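 note: coupled to thioredoxin reductase with NADPH and selenocystamine and DMSO as substrate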
Of the large screens only hits and unclear results are named; the others gave an inactive call (follow-up assays come after a bar, where shown). Cut-off read from the data, not from the text of the source, unless noted: active = inhibition above about 4.5%; inactive = the rest.

N#Cc1ccc(CSCC(=O)NN=C2CCCC2)cc1	none
CCc1ccc[n+](-c2[nH]c(=O)sc2/C=N/NC([S-])=Nc2ccccc2)c1	MsrA inhibitor 6.5 | MsrA inh confirm inactive
Cc1ccc(S(=O)(=O)Oc2ccc(/C=N/N=C3/NC(=O)C(CC(=O)O)S3)cc2)cc1 (configuration not stated)	none (no result: proCasp3 act, proCasp7 act, A1 inh)
Cc1ccc(/C=N/Nc2ccc(Cl)nn2)cc1	none
CNS(=O)(=O)c1cccc(C(=O)OCC(=O)c2cc3ccccc3o2)c1	MsrA inhibitor 23.8 | MsrA inh confirm 18.8
COc1ccc2[nH]c(C(=O)N/N=C/c3ccc(OC)c(O)c3)cc2c1	MsrA inhibitor 7.5 | MsrA inh confirm 7.8
O=C(Nc1ccnn1C1CCN(Cc2ccc(C#CCCO)cc2)CC1)c1cccc(F)c1	none
C/C(=N\Nc1ccc(C(=O)O)cc1)c1ccc(-n2ccnc2)cc1	MsrA inhibitor 6.5 | MsrA inh confirm 4.5
COC(=O)CCc1c(COC(C)=O)[nH]c(C(=O)OCc2ccccc2)c1C	none
O=c1[nH]cnc2c1ncn2-c1ccc(N(CCO)CCO)cc1	none (no result: proCasp3 act, proCasp7 act, A1 inh)
CCN1CCN(C(=O)c2cc(S(=O)(=O)N3CCCCC3)ccc2Cl)CC1	none
Cc1ccc(-c2nc(=S)c3c(n2CC2CCCO2)CC(C)(C)OC3)cc1 (configuration not stated)	MsrA inhibitor 4.9 (no result: A1 inh) | MsrA inh confirm inactive
CN(/N=C/c1ccncc1)c1cnc2ccccc2n1	MsrA inhibitor 4.7 | MsrA inh confirm inactive
COc1cccc(S(=O)(=O)N(C)C[C@@H]2Oc3ncc(Br)cc3C(=O)N([C@H](C)CO)C[C@@H]2C)c1	none (no result: bovine MsrA act, proCasp3 act, proCasp7 act, A1 inh)
COc1cc(/C=N/Nc2ccc(C(=O)O)cc2)cc(OC)c1OC	none
CCn1c(Sc2nc(C)nc3scc(-c4cccs4)c23)n[nH]c1=O	MsrA inhibitor 10 | MsrA inh confirm 10.0
Cc1[nH]c2ccccc2c1/C=N\NC(=O)c1ccco1	MsrA inhibitor 6.6 (no result: proCasp3 act, proCasp7 act) | MsrA inh confirm 5.3
Nc1cccc(-c2nc3ccc(N)cc3s2)c1	none
CS(=O)(=O)Nc1ccc(-c2cn3cccnc3n2)cc1	MsrA inhibitor 4.8 | MsrA inh confirm inactive
O=C(/C=C\c1ccc(-c2ccccc2)o1)c1ccccc1	none
CC1CCN(C(=O)COC(=O)C2CCN(S(=O)(=O)c3c(Cl)cccc3Cl)CC2)CC1	none (no result: proCasp3 act, proCasp7 act, A1 inh)
O=C(O)c1ccc(N/N=C/c2ccc(F)c(F)c2)cc1	MsrA inhibitor 7.9 | MsrA inh confirm 5.9
CCN(CC)c1ccc(C=Nc2ccc(C#N)cc2)c(O)c1	MsrA inhibitor 7.6 | MsrA inh confirm 5.6
CNS(=O)(=O)c1cccc(C(=O)OCC(=O)/C=C2/N(C)c3ccccc3C2(C)C)c1	none
Cc1ccc(N/N=C/c2c(C)c(C#N)c(=O)n(C)c2O)cc1C	MsrA inhibitor 5.9 (no result: proCasp3 act, proCasp7 act, A1 inh) | MsrA inh confirm 6.6
C#CC1c2ccccc2CCN1CC=C (configuration not stated)	none (no result: bovine MsrA act, proCasp3 act, proCasp7 act, A1 inh)
CC1CC(C)C[N+](=C2C=C(N3CCCC3)CC(C)(C)C2)C1 (configuration not stated)	MsrA inhibitor 5.8 (no result: proCasp3 act, proCasp7 act, A1 inh) | MsrA inh confirm inactive
COc1cc(/C=N/Nc2ccnc(=O)[nH]2)ccc1O	MsrA inhibitor 6.9 (no result: proCasp3 act, proCasp7 act) | MsrA inh confirm 6.3
CC1Sc2ccc(C#N)cc2N(Cc2cccc(C(F)(F)F)c2)C1=O (configuration not stated)	MsrA inhibitor 5.4 (no result: proCasp3 act, proCasp7 act, A1 inh) | MsrA inh confirm inactive
CC1(C)CCc2cc(-c3ccnc(=S)[nH]3)ccc2O1	A1 inh inconclusive
O=c1ccc2cc(S(=O)(=O)N3CCN(c4ccc(Cl)cc4)CC3)ccc2o1	none
COc1ccc(OC)c(/C=N\NC(=O)c2ccc(-c3ccccc3)cc2)c1	none (no result: proCasp3 act, proCasp7 act)
O=Cc1ccc(-c2ccc(C(=O)O)cc2)o1	MsrA inhibitor 7.2 | MsrA inh confirm inactive
CCN(c1ccccc1)S(=O)(=O)c1c[nH]c2ccc([N+](=O)[O-])cc12	none
COc1ccccc1/C=C/C=N/NC(=O)Cc1cccs1	MsrA inhibitor 5.0 | MsrA inh confirm inactive
N#Cc1ccccc1NC(=O)CSc1ccc([N+](=O)[O-])cn1	none
Cc1c(C=N)c(O)n(C)c(=O)c1C#N	MsrA inhibitor 5.2 | MsrA inh confirm 6.6
COc1ccc(/C=C(/C#N)S(=O)(=O)c2ccc(C)cc2)cc1	none (no result: A1 inh)
COc1ccc(CCN2CC(=O)N3CCc4ccc(N5CCOCC5)cc4C3CC2=O)cc1OC (configuration not stated)	none (no result: bovine MsrA act, proCasp3 act, proCasp7 act, A1 inh)
Cc1ccc(F)cc1C(=O)N1CCCCC1c1cc(C(=O)Nc2ccc(F)c(Cl)c2)no1 (configuration not stated)	none (no result: proCasp3 act, proCasp7 act, A1 inh)
CCOC(=O)/C(C#N)=C/Nc1ccccc1OC	MsrA inhibitor 12.3 | MsrA inh confirm 12.4
COc1ccccc1Cc1c(-c2ccc(Cl)cc2)nc2ccc(C)cn12	none (no result: bovine MsrA act, proCasp3 act, proCasp7 act, A1 inh)
Cc1nonc1C1CCCN1Cc1cn[nH]c1-c1ccc(-c2ccccc2)cc1 (configuration not stated)	MsrA inhibitor 28.7 | MsrA inh confirm 21.7
COc1ccc(Cl)cc1NC(=O)CN1C(=O)C(=O)N(C2CCCC2)C1=O	none (no result: proCasp3 act, proCasp7 act, A1 inh)
CN1CCc2c(sc3nc(SCC(=O)NCc4ccco4)n(-c4ccccc4)c(=O)c23)C1	MsrA inhibitor 6.4 | MsrA inh confirm inactive
Cc1ccc(-c2ccc(/C=N/n3cnnc3)o2)cc1	none
CC(=NCc1cccc(Cl)c1)c1nc(-c2ccco2)oc1O	MsrA inhibitor 5.9 | MsrA inh confirm inactive
O=C(O)/C(=C\c1ccc(-c2ccc(F)cc2)o1)c1ccccc1	MsrA inhibitor 4.7 (no result: proCasp3 act, proCasp7 act, A1 inh) | MsrA inh confirm inactive
COc1ccc(C(=O)N/N=C/c2cc3ccccc3[nH]c2=O)cc1	MsrA inhibitor 5.0 | MsrA inh confirm inactive
CCOC(=O)C(C)/C(C)=N\Nc1ccc([N+](=O)[O-])cc1[N+](=O)[O-] (configuration not stated)	MsrA inhibitor 15 | MsrA inh confirm 13
CCOC(=O)c1ccc2c(c1)n(CCCS(=O)(=O)[O-])c(/C=C/c1ccc(Cl)cc1)[n+]2CC	MsrA inhibitor 5.6 | MsrA inh confirm 5.4
S=c1[nH]nc(C2CCCCC2)n1/N=C/c1ccccc1Cl	MsrA inhibitor 15.1 | MsrA inh confirm 11.8
Cc1cc(/C=C(\C#N)C(=O)Nc2ccccc2F)c(C)[nH]1	MsrA inhibitor 4.7 | MsrA inh confirm inactive
CCCn1c(SC/C(O)=C(\C#N)c2nc3ccccc3[nH]2)n[nH]c1=O	MsrA inhibitor 4.7 | MsrA inh confirm inactive
Cc1nn(CC(=O)NC2CCCCC2)c(C)c1[N+](=O)[O-]	none (no result: proCasp3 act, proCasp7 act, A1 inh)
COC1=C/C(=C/c2c(N)n3nc(-c4ccc(C)cc4)sc3nc2=O)C=CC1=O	none (no result: proCasp3 act, proCasp7 act, A1 inh)
O=C(O)c1cccc2c1-c1ccc([N+](=O)[O-])cc1C2=O	none (no result: proCasp3 act, proCasp7 act, A1 inh)
COc1ccc(/C=N/NC(=S)Nc2cccc(C(=O)O)c2)cc1	none
O=C(Nc1ccc2[nH]c(=S)sc2c1)c1ccccc1	MsrA inhibitor 5.1 | MsrA inh confirm inactive
COc1ccc(-n2c(/C=C(\C)O)nc(=O)c3c(C)cc(C)nc32)cc1	MsrA inhibitor 5.8 | MsrA inh confirm inactive
CC1(C)OC(C)(C)C(=N/O)/C1=N\N	none (no result: bovine MsrA act, proCasp3 act, proCasp7 act, A1 inh)

Screens (PubChem BioAssay)
